According to PubChem BioAssay AID977616 (Broad Institute, 2014):
Calls of active or inactive are those of the source.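 How the source made its calls: active means falling-signal curve whose AC50 is at most twice the highest valid dose tested; inconclusive means flat fit showing 30 to 70% signal loss, or poor fit; inactive means the rest, including opposite-direction effects.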

Test system: HepG2 viability, CellTiter-Glo ATP luminescence, 72 h
Assay: viability loss in hepatoma cells – cell-based, CellTiter-Glo luminescence, dry powder, set 14, cytotoxicity control, dose response (AID 977616)
Settings: not given
Summary of the method: (§1)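 Material: HepG2 cells, wild type / Amount: 2000 HepG2 cells per well / Times: seeding 24 h pre-dose, 72 h exposure, 37 °C, 5% CO2 / Measured by: CellTiter-Glo ATP luminescence / Medium: DMEM growth medium with 10% FBS / Dosing: compound tested at multiple concentrations (dose series)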
With `COc1ccc(-c2ccc(CN(C)C[C@@H]3Oc4cc(C#C[C@@H](C)O)ccc4S(=O)(=O)N([C@@H](C)CO)C[C@@H]3C)cc2)cc1` the AC50 was 20.2 µM. Work on `C[C@@H](O)C#Cc1ccc2c(c1)O[C@@H](CN(C)Cc1ccc(-c3ccc(Cl)cc3)cc1)[C@@H](C)CN([C@@H](C)CO)S2(=O)=O` yielded an AC50 of 21.6 µM. `C[C@H](O)C#Cc1ccc2c(c1)O[C@@H](CN(C)Cc1ccc(-c3ccccc3)cc1)[C@H](C)CN([C@@H](C)CO)S2(=O)=O` showed an AC50 of 19.7 µM. Compound `C[C@@H](O)C#Cc1ccc2c(c1)O[C@@H](CN(C)Cc1ccc(-c3ccccc3Cl)cc1)[C@@H](C)CN([C@@H](C)CO)S2(=O)=O` has an AC50 of 25.9 µM. `C[C@H](O)C#Cc1ccc2c(c1)O[C@H](CN(C)Cc1ccc(-c3ccccc3)cc1)[C@@H](C)CN([C@H](C)CO)S2(=O)=O` showed an AC50 of 21.2 µM. With `C[C@@H](O)C#Cc1ccc2c(c1)O[C@H](CN(C)Cc1ccc(-c3ccccc3)cc1)[C@@H](C)CN([C@@H](C)CO)S2(=O)=O` the AC50 was 20 µM. For `C[C@@H]1CN([C@@H](C)CO)S(=O)(=O)c2ccc(C#C[C@@H](C)O)cc2O[C@H]1CN(C)Cc1ccc(-c2ccccc2)cc1`, the AC50 was 17.8 µM. Work on `Cc1cccc(-c2ccc(CN(C)C[C@@H]3Oc4cc(C#C[C@@H](C)O)ccc4S(=O)(=O)N([C@@H](C)CO)C[C@@H]3C)cc2)c1` yielded an AC50 of 23.1 µM. For `C[C@H](O)C#Cc1ccc2c(c1)O[C@H](CN(C)Cc1ccc(-c3ccccc3)cc1)[C@@H](C)CN([C@@H](C)CO)S2(=O)=O`, the AC50 was 4.56 µM. `C[C@H](O)C#Cc1ccc2c(c1)O[C@@H](CN(C)Cc1ccc(-c3ccccc3)cc1)[C@H](C)CN([C@H](C)CO)S2(=O)=O` showed an AC50 of 19.2 µM. Work on `C[C@@H](O)C#Cc1ccc2c(c1)O[C@@H](CN(C)Cc1ccc(-c3cccc(Cl)c3)cc1)[C@@H](C)CN([C@@H](C)CO)S2(=O)=O` yielded an AC50 of 25.4 µM. For `C[C@H](O)C#Cc1ccc2c(c1)O[C@@H](CN(C)Cc1ccc(-c3ccccc3)cc1)[C@@H](C)CN([C@@H](C)CO)S2(=O)=O`, the AC50 was > 52 µM (inactive). `COc1ccccc1-c1ccc(CN(C)C[C@@H]2Oc3cc(C#C[C@@H](C)O)ccc3S(=O)(=O)N([C@@H](C)CO)C[C@@H]2C)cc1` gave an AC50 of 20.4 µM. In the case of `C[C@H]1CN([C@@H](C)CO)S(=O)(=O)c2ccc(-c3ccc(O)cc3)cc2O[C@H]1CN(C)Cc1ccc(-c2ccccc2)cc1`, the AC50 is reported as > 52 µM (inactive). Compound `COc1cccc(-c2ccc(CN(C)C[C@@H]3Oc4cc(C#C[C@@H](C)O)ccc4S(=O)(=O)N([C@@H](C)CO)C[C@@H]3C)cc2)c1` has an AC50 of 22.5 µM.

Test system: not listed separately
Assay: as above
Settings: HepG2 viability, CellTiter-Glo ATP luminescence, 72 h; at 12 µM (top of the series)
Summary of the method: as §1
With `C[C@H](O)C#Cc1ccc2c(c1)O[C@@H](CN(C)Cc1ccc(-c3ccccc3)cc1)[C@@H](C)CN([C@H](C)CO)S2(=O)=O` the activity change, negative = cytotoxicity was -7.08% (inactive).

Same assay, conditions: HepG2 viability, CellTiter-Glo ATP luminescence, 72 h; at 26 µM (top of the series)
In the case of `C[C@H](O)C#Cc1ccc2c(c1)O[C@H](CN(C)Cc1ccc(-c3ccccc3)cc1)[C@H](C)CN([C@@H](C)CO)S2(=O)=O`, the activity change, negative = cytotoxicity is reported as -13.4% (inactive). For `C[C@@H](O)C#Cc1ccc2c(c1)O[C@@H](CN(C)Cc1ccncc1)[C@@H](C)CN([C@@H](C)CO)S2(=O)=O`, the activity change, negative = cytotoxicity was -6.07% (inactive). With `C[C@H]1CN([C@@H](C)CO)S(=O)(=O)c2ccc(Br)cc2O[C@H]1CN(C)Cc1ccc(-c2ccccc2)cc1` the activity change, negative = cytotoxicity was 14.1% (inactive). In the case of `C[C@@H](O)C#Cc1ccc2c(c1)O[C@@H](CN(C)S(=O)(=O)c1ccc(-c3ccccc3)cc1)[C@@H](C)CN([C@@H](C)CO)S2(=O)=O`, the activity change, negative = cytotoxicity is reported as -8.38% (inactive). For `C[C@@H]1CN([C@H](C)CO)S(=O)(=O)c2ccc(C#C[C@@H](C)O)cc2O[C@@H]1CN(C)Cc1ccc(-c2ccccc2)cc1`, the activity change, negative = cytotoxicity was -8.68% (inactive). In the case of `CNC[C@@H]1Oc2cc(Br)ccc2S(=O)(=O)N([C@@H](C)CO)C[C@@H]1C`, the activity change, negative = cytotoxicity is reported as -25.9% (inactive). For `CO[C@H]1CN(C)C(=O)c2ccc(NC(=O)c3ccc(F)cc3)cc2OC[C@H](C)N(C(=O)c2ccc(F)cc2)C[C@@H]1C`, the activity change, negative = cytotoxicity was 11.6% (inactive). In the case of `C[C@@H](O)C#Cc1ccc2c(c1)O[C@@H](CN(C)Cc1cccnc1)[C@@H](C)CN([C@@H](C)CO)S2(=O)=O`, the activity change, negative = cytotoxicity is reported as 2.57% (inactive). In the case of `C[C@H](CO)N1C[C@H](C)[C@H](CN(C)Cc2ccc(-c3ccccc3)cc2)Oc2cc(C#C[C@@H](C)O)ccc2S1(=O)=O`, the activity change, negative = cytotoxicity is reported as 0.52% (inactive).
